The values that follow come from ChEMBL document CHEMBL4321880 (J Med Chem, 2020).

Data set [1] concerns the target T1, Cytochrome P450 3A4 (Homo sapiens, UniProt P08684). Briefly: Inhibition of CYP3A4 in human liver microsomes assessed as formation of 6-beta-hydroxytestosterone at 1.85 uM using testosterone as substrate incubated for 10 mins in presence of NADPH by LC-MS/MS analysis. It counts as ADME. The gist of the method:
(§1)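 Pooled human liver microsomes with 2 mM NADPH in 100 mM KPO4 pH 7.4, 5 mM MgCl2, 37 °C, technical triplicate, final DMSO 0.2%. Probe (substrate, level, protein, time): 1A2 tacrine 5 μM, 0.2 mg/mL, 10 min; 2B6 bupropion 100 μM, 0.25 mg/mL, 10 min; 2C8 amodiaquine 5 μM, 0.25 mg/mL, 10 min; 2C9 tolbutamide 100 μM, 0.5 mg/mL, 15 min; 2C19 mephenytoin 100 μM, 0.25 mg/mL, 60 min; 2D6 dextromethorphan 5 μM, 0.5 mg/mL, 10 min; 3A4 midazolam 2.5 μM or testosterone 50 μM, 0.25 mg/mL, 10 min. Methanol quench, metabolites measured by LC-MS/MS.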

The test system of data set [2] is ASPC1. Briefly: Cytotoxicity against lentiviral pLVX-TRE3G-ZsGreen1-CYP3A5 transduced wild type human AsPC1 cells overexpressing CYP3A5 assessed as cell growth. The data set is classed as ADME, cell-based. The method, boiled down: (§2)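 Cells seeded at 10,000/well. Dox-inducible lines were induced with 100 ng/mL doxycycline, then treated 24 h later with compound at 16 two-fold dilutions (0.0003–10 μM) plus 5 μM midazolam, in 0.66% DMSO final, for 24 h. Phase-contrast confluence imaging followed. Values were normalized to six 0.66% DMSO replicates and fitted with a three-parameter log(inhibitor) vs response curve.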

In data set [3] the test system is ASPC1. Briefly: Cytotoxicity against CRISPR/Cas9-mediated CYP3A5 knock-out and doxycycline-induced CYP3A4 overexpressing human AsPC1 cells assessed as cell growth. It counts as ADME, cell-based. The method, boiled down:
as §2

Data set [4] concerns the target CYP3A5 (Homo sapiens, UniProt P20815). Briefly: Inhibition of human recombinant CYP3A5 expressed in supersomes assessed as decrease in formation of D-luciferin at 1.89 uM using luciferin-IPA as substrate incubated for 10 mins in presence of NADPH by P450-Glo luminescence assay relative to control. To be noted: probe luciferin-IPA.
In data set [5] the target is Cytochrome P450 3A5 (Homo sapiens, UniProt P20815). Briefly: Binding affinity to heme in His-tagged CYP3A5 (unknown origin) expressed in Escherichia coli DH5alpha assessed as formation of five-coordinate ferric heme iron by measuring type 1 Soret shift from 417 nm (low spin) to 395 nm (high spin) by UV-vis spectrophotometric titration analysis. The gist of the method: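 Purified recombinant His-tagged CYP3A5 titrated with successive ligand additions until heme absorbance stopped changing. The ligand-free spectrum was subtracted to give difference spectra. Peak-minus-trough values were plotted against ligand concentration and fitted to a binding equation for Kd. Wavelength pairs: ΔA 386–418 nm for the type I shift; ΔA 432–410 nm for the type II shift.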
Cytochrome P450 3A5, sequence (P20815 whole entry): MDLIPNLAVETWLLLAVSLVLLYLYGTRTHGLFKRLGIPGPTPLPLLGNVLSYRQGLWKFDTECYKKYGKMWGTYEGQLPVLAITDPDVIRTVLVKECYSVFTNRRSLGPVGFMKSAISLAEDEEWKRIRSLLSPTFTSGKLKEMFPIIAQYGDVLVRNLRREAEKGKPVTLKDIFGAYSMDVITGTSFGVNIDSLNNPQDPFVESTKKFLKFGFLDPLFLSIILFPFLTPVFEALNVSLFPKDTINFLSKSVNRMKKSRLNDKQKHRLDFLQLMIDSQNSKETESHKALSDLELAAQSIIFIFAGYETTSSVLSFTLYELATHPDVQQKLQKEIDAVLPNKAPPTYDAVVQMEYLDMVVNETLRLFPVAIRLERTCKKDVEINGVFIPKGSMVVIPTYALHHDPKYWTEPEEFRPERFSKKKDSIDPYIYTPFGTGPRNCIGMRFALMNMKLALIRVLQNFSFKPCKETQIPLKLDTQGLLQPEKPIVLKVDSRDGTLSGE

Data set [6] deals with T1, Cytochrome P450 3A4. Briefly: Binding affinity to His-tagged CYP3A4 (unknown origin) expressed in Escherichia coli DH5alpha assessed as type 1 spectral shift to substrate-bound form by UV-vis spectrophotometric titration analysis. The data set is classed as ADME. The method, boiled down:
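Recombinant His-tagged enzyme expressed in E. coli with groESL chaperones, purified by Ni-NTA, CM-sepharose and S-200 gel filtration (Rz ≥1.3). Ligand added stepwise until heme absorbance stopped changing. Difference spectra taken against the ligand-free spectrum. Peak-minus-trough ΔAbs (388–418 nm) plotted against ligand concentration and fitted with equation 2 for Kd.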

Data set [7] deals with T1, Cytochrome P450 3A4. Briefly: Inhibition of CYP3A4 in CRISPR/Cas9-mediated CYP3A5 knock-out and doxycycline-induced CYP3A4 overexpressing human AsPC1 cells assessed as decrease in 1-hydroxymidazolam formation using midazolam as substrate pretreated with doxycycline for 24 hrs followed by incubation with compound for 24 hrs by LC-MS/MS analysis. It counts as ADME, cell-based. The gist of the method: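 AsPC-1 CYP3A5−/− cells with Dox-inducible CYP3A4, 10,000 cells/well, induced with 100 ng/mL doxycycline. Quenched with acetonitrile containing warfarin internal standard. 1-Hydroxymidazolam measured by LC-MS/MS and normalized to DMSO control (100%).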

Data set [8] deals with ASPC1. Briefly: Cytotoxicity against CRISPR/Cas9-mediated CYP3A5 knock-out and lentiviral pLVX-TRE3G-ZsGreen1-CYP3A4 transduced human AsPC1 cells overexpressing CYP3A4 assessed as cell growth. It counts as ADME, cell-based. The method, boiled down:
as §2

Data set [9] relates to ASPC1. Briefly: Cytotoxicity against CRISPR/Cas9-mediated CYP3A5 knock-out and doxycycline-induced CYP3A5 overexpressing human AsPC1 cells assessed as cell growth. It counts as ADME, cell-based. The method, boiled down: as §2
For data set [10], the target named is T1, Cytochrome P450 3A4. Briefly: Induction of CYP3A4 in CRISPR/Cas9-mediated CYP3A5 knock-out and doxycycline-induced CYP3A4 overexpressing human AsPC1 cells assessed as increase in 1-hydroxymidazolam formation using midazolam as substrate pretreated with doxycycline for 24 hrs followed by incubation with compound at higher concentrations for 24 hrs by LC-MS/MS analysis. It counts as ADME, cell-based. To be noted: aspc1, 24 h. The gist of the method:
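AsPC-1 CYP3A5−/− cells with Dox-inducible CYP3A4, 10,000 cells/well, induced with 100 ng/mL doxycycline. 24 h later given compound (16-point 1:2 series, 0.0003–10 μM) plus 5 μM midazolam, final DMSO 0.66%, for 24 h. Quenched with acetonitrile containing warfarin internal standard. 1-Hydroxymidazolam measured by LC-MS/MS and normalized to DMSO control (100%).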

For data set [11], the target named is Cytochrome P450 2C19 (Homo sapiens, UniProt P33261). Briefly: Inhibition of CYP2C19 in human liver microsomes assessed as formation of 4-hydroxymephenytoin at 1.85 uM using mephenytoin as substrate incubated for 60 mins in presence of NADPH by LC-MS/MS analysis. It counts as ADME. The settings on record: 1 h. The gist of the method:
as §1

Data set [12] concerns the target T2, Cytochrome P450 2C8 (Homo sapiens, UniProt P10632).
T2 sequence (P10632 whole entry): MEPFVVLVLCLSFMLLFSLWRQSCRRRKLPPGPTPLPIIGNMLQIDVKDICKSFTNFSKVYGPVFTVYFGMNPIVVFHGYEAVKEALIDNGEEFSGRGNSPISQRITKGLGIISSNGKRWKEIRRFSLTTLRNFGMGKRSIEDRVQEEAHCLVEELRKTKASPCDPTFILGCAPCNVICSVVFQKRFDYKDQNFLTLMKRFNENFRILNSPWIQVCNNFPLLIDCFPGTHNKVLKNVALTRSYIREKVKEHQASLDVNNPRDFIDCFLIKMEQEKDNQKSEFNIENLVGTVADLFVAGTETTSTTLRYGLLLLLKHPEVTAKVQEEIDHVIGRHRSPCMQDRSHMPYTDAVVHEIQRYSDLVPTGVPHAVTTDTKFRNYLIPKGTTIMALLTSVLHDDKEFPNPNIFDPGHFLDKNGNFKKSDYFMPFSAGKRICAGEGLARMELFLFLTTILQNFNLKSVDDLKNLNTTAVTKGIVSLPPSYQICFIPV
Briefly: Inhibition of CYP2C8 in human liver microsomes assessed as formation of desethylamodiaquine at 1.85 uM using amodiaquine as substrate incubated for 10 mins in presence of NADPH by LC-MS/MS analysis. It counts as ADME. The gist of the method: as §1

T1 sequence (P08684 whole entry): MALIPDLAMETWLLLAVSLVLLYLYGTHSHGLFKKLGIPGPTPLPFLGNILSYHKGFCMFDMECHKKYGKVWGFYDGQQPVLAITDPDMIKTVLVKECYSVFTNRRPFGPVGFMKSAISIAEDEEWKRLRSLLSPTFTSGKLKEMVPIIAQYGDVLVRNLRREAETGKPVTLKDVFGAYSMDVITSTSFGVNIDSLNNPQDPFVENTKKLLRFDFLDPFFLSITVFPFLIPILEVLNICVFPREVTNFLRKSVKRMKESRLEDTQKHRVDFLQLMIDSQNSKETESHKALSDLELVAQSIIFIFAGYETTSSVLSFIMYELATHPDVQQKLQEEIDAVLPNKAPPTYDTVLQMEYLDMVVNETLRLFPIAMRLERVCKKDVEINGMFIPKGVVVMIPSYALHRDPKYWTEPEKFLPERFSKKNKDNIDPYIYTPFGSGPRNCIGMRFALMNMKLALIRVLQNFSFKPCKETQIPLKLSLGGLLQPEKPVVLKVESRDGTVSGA
Cytochrome P450 2C19, sequence (P33261 whole entry): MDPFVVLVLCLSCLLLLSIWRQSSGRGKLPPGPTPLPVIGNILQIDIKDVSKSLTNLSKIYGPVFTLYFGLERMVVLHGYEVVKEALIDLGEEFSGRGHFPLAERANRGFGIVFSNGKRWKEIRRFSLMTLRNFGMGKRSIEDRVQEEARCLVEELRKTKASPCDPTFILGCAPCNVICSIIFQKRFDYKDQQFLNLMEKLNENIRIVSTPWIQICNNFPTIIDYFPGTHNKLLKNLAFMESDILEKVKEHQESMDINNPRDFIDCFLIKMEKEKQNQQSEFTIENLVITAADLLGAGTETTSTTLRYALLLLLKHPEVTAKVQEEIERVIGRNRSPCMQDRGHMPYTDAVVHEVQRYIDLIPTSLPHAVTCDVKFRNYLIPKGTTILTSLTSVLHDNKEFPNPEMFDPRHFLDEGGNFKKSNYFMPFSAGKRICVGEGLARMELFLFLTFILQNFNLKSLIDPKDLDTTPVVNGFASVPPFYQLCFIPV
CYP3A5, sequence (P20815 whole entry): as the sequence (P20815 whole entry) above

`CCC(=O)O[C@]1(C(=O)CCl)[C@@H](C)C[C@H]2[C@@H]3CCC4=CC(=O)C=C[C@]4(C)[C@@]3(F)[C@@H](O)C[C@@]21C` [CLOBETASOL PROPIONATE]: the “inhibition (INH)” value in [1], in [11] and in [12] was “Not Active” in each case. The Activity result was “Non-Toxic” in data set [2]; “Non-Toxic” in data set [3]; “Active” in [5]; “Active” in data set [6]; “Non-Toxic” in data set [8]; “Non-Toxic” in data set [9]. In addition, the result in data set [10] was Active. The inhibition at 10 min, 1.89 µM in data set [4] turned out to be 90%. For the same compound, the IC50 entry in [7] is “Not Active”.
